Laboratory results: ChEMBL document CHEMBL4004810, “Pharmacokinetics of the Individual Major Components of Polymyxin B and Colistin in Rats” (J Nat Prod, 2017)
Positions of bridges follow the written chain, without caps; N, C: chain ends. Non-standard residues stand in square brackets, D forms with d. Residues, ends and D or L forms follow the SMILES beside them. *: point of attachment. Heptanoyl(6-Me) = CC(C)CCCCC(=O)*; X1 = CC[C@@H](C)CCCCC(=O)*; X2 = CC[C@H](C)CCCCC(=O)*; Octanoyl = CCCCCCCC(=O)*; Dab = NCC[C@H](N)C(=O)O

Key:
[1] = Clearance in Sprague-Dawley rat at 4 mg/kg, iv administered as single bolus cassette dose by UPLC-MS/MS analysis; type: ADME, organism-based; conditions: in vivo
[2] = Protein binding in rat plasma up to 10 ug/ml after 2 hrs by LC-MS/MS based ultrafiltration method; conditions: read-out: PPB (converted)
[3] = Total clearance in Sprague-Dawley rat at 0.8 mg/kg, iv administered as single bolus dose by LC-MS/MS analysis; type: ADME, organism-based; conditions: in vivo
Method in brief: (§1)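 Jugular vein (dosing) and carotid artery (sampling) cannulated rats, recovered one day; 4 groups, n = 4, each given a 0.8 mg/kg iv bolus of one component. Blood sampled predose and at 10–360 min; urine collected in chilled metabolic cages over 0–6 h and 6–24 h. Plasma and urine quantified by LC-MS/MS (calibration 0.1–8.0 mg/L); parameters by noncompartmental analysis.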

[4] = Plasma concentration in Sprague-Dawley rat at 0.8 mg/kg, iv administered as single bolus dose after 360 mins by LC-MS/MS analysis; type: ADME, organism-based; method in brief: as §1
[5] = Volume of distribution in Sprague-Dawley rat at 0.8 mg/kg, iv administered as single bolus dose by LC-MS/MS analysis; type: ADME, organism-based; conditions: in vivo; method in brief: as §1
[6] = Elimination half life in Sprague-Dawley rat at 0.8 mg/kg, iv administered as single bolus dose by LC-MS/MS analysis; type: ADME, organism-based; conditions: in vivo, read-out: beta t1/2; method in brief: as §1
[7] = AUC (0 to infinity) in Sprague-Dawley rat at 0.8 mg/kg, iv administered as single bolus dose by LC-MS/MS analysis; type: ADME, organism-based; design: dose 0.8 mg/kg, route intravenous, time infinity; conditions: in vivo; method in brief: as §1
[8] = Drug recovery in Sprague-Dawley rat urine at 0.8 mg/kg, iv administered as single bolus dose by LC-MS/MS analysis; type: ADME, organism-based; conditions: read-out: Drug recovery; method in brief: as §1
[9] = Protein binding in Sprague-Dawley rat plasma at 5 mg/L after 30 mins by ultracentrifugation based LC-MS/MS method; type: ADME, cell-free; conditions: read-out: PPB (converted)
Method in brief: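 Drug-free rat plasma spiked with 5 mg/L component in triplicate, incubated 30 min at 37 °C, then ultracentrifuged 215000g for 4 h at 37 °C. Two replicates sampled protein-free supernatant, one sampled total resuspension; both measured by LC-MS/MS. % bound = (total − supernatant)/total × 100.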

[10] = Total clearance in Sprague-Dawley rat at 1 mg/kg, iv administered as bolus dose by HPLC analysis; type: ADME, organism-based; conditions: in vivo

Structure (SMILES) | clearance [1] [mL/min/kg] | fraction unbound at 2 h [2] | clearance [3] [mL/min/kg] | concentration at 6 h [4] [ng/mL] | Vd [5] [L/kg] | half-life [6] [h] | AUC(0-inf) [7] [ng·h/mL] | dose excreted [8] [%] | fraction unbound at 0.5 h, 5 mg/L [9] | clearance [10] [mL/min/kg]
CCCCCCCC(=O)N[C@@H](CCN)C(=O)N[C@H](C(=O)N[C@@H](CCN)C(=O)N[C@H]1CCNC(=O)[C@H]([C@@H](C)O)NC(=O)[C@H](CCN)NC(=O)[C@H](CCN)NC(=O)[C@H](CC(C)C)NC(=O)[C@@H](Cc2ccccc2)NC(=O)[C@H](CCN)NC1=O)[C@@H](C)O (Octanoyl-[Dab]T[Dab][Dab][Dab][dF]L[Dab][Dab]T; lactam 4-C) | 1.69 | 0.08 |  |  |  |  |  |  |  | 
CC[C@@H](C)CCCCC(=O)N[C@@H](CCN)C(=O)N[C@H](C(=O)N[C@@H](CCN)C(=O)N[C@H]1CCNC(=O)[C@H]([C@@H](C)O)NC(=O)[C@H](CCN)NC(=O)[C@H](CCN)NC(=O)[C@H](CC(C)C)NC(=O)[C@@H](Cc2ccccc2)NC(=O)[C@H](CCN)NC1=O)[C@@H](C)O (X1-[Dab]T[Dab][Dab][Dab][dF]L[Dab][Dab]T; lactam 4-C) | 1.65 | 0.08 | 2.39 | 200 | 0.21 | 1.32 | 6080 | 0.13 | 0.177 | 
CC[C@H](C)CCCCC(=O)N[C@@H](CCN)C(=O)N[C@H](C(=O)N[C@@H](CCN)C(=O)N[C@H]1CCNC(=O)[C@H]([C@@H](C)O)NC(=O)[C@H](CCN)NC(=O)[C@H](CCN)NC(=O)[C@H](CC(C)C)NC(=O)[C@@H](CC(C)C)NC(=O)[C@H](CCN)NC1=O)[C@@H](C)O (X2-[Dab]T[Dab][Dab][Dab][dL]L[Dab][Dab]T; lactam 4-C) |  |  | 2.75 |  | 0.27 | 1.37 | 5020 | 0.14 | 0.434 | 5.1
CC(C)CCCCC(=O)N[C@@H](CCN)C(=O)N[C@H](C(=O)N[C@@H](CCN)C(=O)N[C@H]1CCNC(=O)[C@H]([C@@H](C)O)NC(=O)[C@H](CCN)NC(=O)[C@H](CCN)NC(=O)[C@H](CC(C)C)NC(=O)[C@@H](CC(C)C)NC(=O)[C@H](CCN)NC1=O)[C@@H](C)O [COLISTIN B] ({Heptanoyl(6-Me)}-[Dab]T[Dab][Dab][Dab][dL]L[Dab][Dab]T; lactam 4-C) |  |  | 3.05 |  | 0.37 | 1.52 | 4600 | 0.24 | 0.583 | 5.3
CC(C)CCCCC(=O)N[C@@H](CCN)C(=O)N[C@H](C(=O)N[C@@H](CCN)C(=O)N[C@H]1CCNC(=O)[C@H]([C@@H](C)O)NC(=O)[C@H](CCN)NC(=O)[C@H](CCN)NC(=O)[C@H](CC(C)C)NC(=O)[C@@H](Cc2ccccc2)NC(=O)[C@H](CCN)NC1=O)[C@@H](C)O [POLYMYXIN B2] ({Heptanoyl(6-Me)}-[Dab]T[Dab][Dab][Dab][dF]L[Dab][Dab]T; lactam 4-C) | 1.69 | 0.08 | 1.96 | 200 | 0.23 | 1.58 | 6930 | 0.09 | 0.316 | 
